From ChEMBL document CHEMBL1909630, “Azaxanthene based selective glucocorticoid receptor modulators: design, synthesis, and pharmacological evaluation of (S)-4-(5-(1-((1,3,4-thiadiazol-2-yl)amino)-2-methyl-1-oxopropan-2-yl)-5H-chromeno[2,3-b]pyridin-2-yl)-2-fluoro-N,N-dimethylbenzamide (BMS-776532) and its methylene homologue …” (J Med Chem, 2011)
The source made the active and inactive calls. The rule behind the calls is not given here.

How the values were obtained:
[1] = system: SAOS-2; test: Induction of alkaline phosphatase expression in human Saos2 cells after 3 days by spectrophotometry; format: cell-based; conditions: SAOS-2, 72 h
[2] = system: Blood; test: Antiinflammatory activity in human whole blood assessed as inhibition of LPS-induced TNFalpha production after overnight incubation by ELISA; format: functional, tissue-based
Summary of the method: (§1)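 Whole blood from two donors per experiment was collected into ACD-A. Compounds were added and the blood was incubated about 20 h at 37 °C under 5% CO2. Blood was then stimulated for 5 h with LPS (final 100 ng/mL, for TNFα) or IL-1β (final 10 ng/mL, for IL-8). Plasma TNFα or IL-8 was measured by ELISA. Efficacy was expressed as % of dexamethasone, and values are means of at least two experiments.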

[3] = system: Blood; test: Antiinflammatory activity in human whole blood assessed as inhibition of IL-1beta-induced IL-8 production after overnight incubation by ELISA relative to Dexamethasone; format: functional; summary of the method: as §1
[4] = system: Rattus norvegicus; test: Antiinflammatory activity in Sprague-Dawley rat assessed as carrageenan-induced paw edema at 30 mg/kg, po administered as a single dose 2 hrs before carrageenan challenge measured 4 hrs post carrageenan challenge by plethysmometry relative to control
[5] = system: Blood; test: Antiinflammatory activity in human whole blood assessed as inhibition of LPS-induced TNFalpha production after overnight incubation by ELISA relative to Dexamethasone; format: functional; summary of the method: as §1
[6] = system: Blood; test: Antiinflammatory activity in human whole blood assessed as inhibition of TNF-alpha-induced IL-8 production after overnight incubation by ELISA relative to dexamethasone; format: functional
[7] = system: Blood; test: Antiinflammatory activity in human whole blood assessed as inhibition of TNF-alpha-induced IL-8 production after overnight incubation by ELISA; format: functional, tissue-based
[8] = system: MG-63; test: Induction of glutamine synthase expression in human MG63 cells after overnight incubation by spectrophotometry; format: cell-based
[9] = system: Rattus norvegicus; test: Antiinflammatory activity in Freund's complete adjuvant-induced Lewis rat arthritis model assessed as reduction in paw swelling at 5 mg/kg/day, po qd for 21 days; format: functional, organism-based
Summary of the method: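 Male Lewis rats were inoculated with Mycobacterium butyricum in incomplete Freund's adjuvant. Oral dosing was daily and preventative, running from day 0 to day 21. Onset and progression of arthritis were followed, and ED50 was estimated from the dose response.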

[10] = system: Blood; test: Antiinflammatory activity in human whole blood assessed as inhibition of IL-1beta-induced IL-8 production after overnight incubation by ELISA; format: functional, tissue-based; summary of the method: as §1
[11] = target: T1, Mineralocorticoid receptor (Homo sapiens, UniProt P08235); test: Agonist activity at human mineralocorticoid receptor expressed in human A549 cells by fluorescence polarization assay; format: functional, cell-based
T1 sequence (P08235 whole entry): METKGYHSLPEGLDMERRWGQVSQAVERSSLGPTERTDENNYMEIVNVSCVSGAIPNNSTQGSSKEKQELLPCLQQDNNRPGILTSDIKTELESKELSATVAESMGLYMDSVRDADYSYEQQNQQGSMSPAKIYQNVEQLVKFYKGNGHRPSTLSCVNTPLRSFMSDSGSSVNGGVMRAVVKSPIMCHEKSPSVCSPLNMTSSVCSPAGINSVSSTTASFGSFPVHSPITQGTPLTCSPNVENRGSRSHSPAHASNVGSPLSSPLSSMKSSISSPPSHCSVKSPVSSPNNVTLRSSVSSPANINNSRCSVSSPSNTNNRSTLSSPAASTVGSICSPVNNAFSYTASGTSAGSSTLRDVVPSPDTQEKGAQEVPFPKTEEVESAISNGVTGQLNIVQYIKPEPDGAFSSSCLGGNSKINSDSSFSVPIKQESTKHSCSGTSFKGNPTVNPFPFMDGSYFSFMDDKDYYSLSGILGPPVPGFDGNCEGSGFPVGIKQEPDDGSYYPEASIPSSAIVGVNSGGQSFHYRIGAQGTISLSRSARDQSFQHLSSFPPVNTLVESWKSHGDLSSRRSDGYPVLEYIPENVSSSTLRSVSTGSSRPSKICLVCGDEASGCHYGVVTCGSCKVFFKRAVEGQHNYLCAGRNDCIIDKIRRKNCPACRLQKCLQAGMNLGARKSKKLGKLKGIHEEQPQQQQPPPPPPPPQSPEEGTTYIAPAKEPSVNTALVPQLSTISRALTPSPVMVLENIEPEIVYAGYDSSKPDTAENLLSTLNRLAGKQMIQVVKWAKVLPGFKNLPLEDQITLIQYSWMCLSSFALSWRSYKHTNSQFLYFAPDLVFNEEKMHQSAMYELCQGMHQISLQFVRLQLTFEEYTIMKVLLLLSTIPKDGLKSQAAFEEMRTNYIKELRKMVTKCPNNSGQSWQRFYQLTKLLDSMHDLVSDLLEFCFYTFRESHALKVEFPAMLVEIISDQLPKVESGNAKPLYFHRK

[12] = system: MG-63; test: Induction of glutamine synthase expression in human MG63 cells after overnight incubation by spectrophotometry relative to prednisolone; format: cell-based
[13] = target: T2, Androgen receptor (Homo sapiens, UniProt P10275); test: Displacement of fluorescently labeled ligand from androgen receptor by fluorescence polarization assay
T2 sequence (P10275 whole entry): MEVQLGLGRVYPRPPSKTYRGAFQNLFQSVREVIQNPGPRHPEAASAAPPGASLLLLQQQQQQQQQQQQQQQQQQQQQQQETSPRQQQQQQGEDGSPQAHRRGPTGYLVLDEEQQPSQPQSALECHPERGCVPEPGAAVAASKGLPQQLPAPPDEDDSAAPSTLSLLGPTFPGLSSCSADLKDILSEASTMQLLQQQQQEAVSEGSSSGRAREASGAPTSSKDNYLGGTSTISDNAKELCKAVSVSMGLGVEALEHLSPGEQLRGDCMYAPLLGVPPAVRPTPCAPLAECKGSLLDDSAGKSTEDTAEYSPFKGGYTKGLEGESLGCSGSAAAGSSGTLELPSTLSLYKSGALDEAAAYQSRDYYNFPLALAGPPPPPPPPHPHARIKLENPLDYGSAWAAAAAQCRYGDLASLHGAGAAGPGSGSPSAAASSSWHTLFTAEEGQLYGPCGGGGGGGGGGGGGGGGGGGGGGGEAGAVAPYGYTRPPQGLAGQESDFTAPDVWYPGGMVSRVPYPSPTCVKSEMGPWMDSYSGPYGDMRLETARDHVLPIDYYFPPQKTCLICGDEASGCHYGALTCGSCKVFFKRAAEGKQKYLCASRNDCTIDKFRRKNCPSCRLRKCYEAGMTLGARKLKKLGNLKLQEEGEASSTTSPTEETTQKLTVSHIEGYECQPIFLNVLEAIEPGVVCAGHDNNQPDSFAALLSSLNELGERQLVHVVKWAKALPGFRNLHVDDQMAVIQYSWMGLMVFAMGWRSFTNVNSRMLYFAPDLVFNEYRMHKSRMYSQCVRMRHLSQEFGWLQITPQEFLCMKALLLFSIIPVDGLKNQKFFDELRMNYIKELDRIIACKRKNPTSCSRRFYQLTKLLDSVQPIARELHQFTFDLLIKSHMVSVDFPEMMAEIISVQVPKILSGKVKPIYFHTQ
Summary of the method: (§2)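 Binding was measured by fluorescence polarization competition between compound and a fluorescent ligand for full-length receptor or ligand-binding domain. Values are means of at least two experiments.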

[14] = target: T3, Glucocorticoid receptor (Homo sapiens, UniProt P04150); test: Transrepression activity at glucocorticoid receptor alpha in IL-1beta-stimulated human A549 cells assessed as inhibition of NFkappaB-dependent E-selectin transcription by luciferase reporter gene assay; format: cell-based
T3 sequence (P04150 whole entry): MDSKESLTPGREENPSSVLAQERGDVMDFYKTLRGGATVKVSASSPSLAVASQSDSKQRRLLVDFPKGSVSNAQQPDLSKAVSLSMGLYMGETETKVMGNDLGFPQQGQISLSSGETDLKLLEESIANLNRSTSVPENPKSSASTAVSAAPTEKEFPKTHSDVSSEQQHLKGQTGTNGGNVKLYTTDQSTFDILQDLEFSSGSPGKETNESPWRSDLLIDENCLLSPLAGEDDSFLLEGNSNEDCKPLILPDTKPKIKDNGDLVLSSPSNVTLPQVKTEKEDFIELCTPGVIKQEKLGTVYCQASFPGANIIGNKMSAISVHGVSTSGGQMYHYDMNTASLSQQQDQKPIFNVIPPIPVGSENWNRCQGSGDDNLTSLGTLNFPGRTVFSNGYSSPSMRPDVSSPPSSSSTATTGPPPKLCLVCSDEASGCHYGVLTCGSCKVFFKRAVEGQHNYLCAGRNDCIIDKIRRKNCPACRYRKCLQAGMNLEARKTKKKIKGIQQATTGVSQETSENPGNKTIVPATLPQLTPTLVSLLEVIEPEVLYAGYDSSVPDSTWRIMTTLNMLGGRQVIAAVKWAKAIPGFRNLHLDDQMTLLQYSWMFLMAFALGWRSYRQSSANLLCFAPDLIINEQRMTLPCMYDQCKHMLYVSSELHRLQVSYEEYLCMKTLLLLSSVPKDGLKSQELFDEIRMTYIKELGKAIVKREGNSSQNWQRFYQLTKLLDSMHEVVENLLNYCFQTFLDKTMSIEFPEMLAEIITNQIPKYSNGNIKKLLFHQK

[15] = target: T3, Glucocorticoid receptor; test: Transactivation activity at GR-alpha in human NP1 Hela cells assessed as inhibition of GAL4-DBD after 20 hrs by luciferase reporter gene assay; format: cell-based
[16] = target: T4, Progesterone receptor (Homo sapiens, UniProt P06401); test: Displacement of fluorescently labeled ligand from progesterone receptor by fluorescence polarization assay
T4 sequence (P06401 whole entry): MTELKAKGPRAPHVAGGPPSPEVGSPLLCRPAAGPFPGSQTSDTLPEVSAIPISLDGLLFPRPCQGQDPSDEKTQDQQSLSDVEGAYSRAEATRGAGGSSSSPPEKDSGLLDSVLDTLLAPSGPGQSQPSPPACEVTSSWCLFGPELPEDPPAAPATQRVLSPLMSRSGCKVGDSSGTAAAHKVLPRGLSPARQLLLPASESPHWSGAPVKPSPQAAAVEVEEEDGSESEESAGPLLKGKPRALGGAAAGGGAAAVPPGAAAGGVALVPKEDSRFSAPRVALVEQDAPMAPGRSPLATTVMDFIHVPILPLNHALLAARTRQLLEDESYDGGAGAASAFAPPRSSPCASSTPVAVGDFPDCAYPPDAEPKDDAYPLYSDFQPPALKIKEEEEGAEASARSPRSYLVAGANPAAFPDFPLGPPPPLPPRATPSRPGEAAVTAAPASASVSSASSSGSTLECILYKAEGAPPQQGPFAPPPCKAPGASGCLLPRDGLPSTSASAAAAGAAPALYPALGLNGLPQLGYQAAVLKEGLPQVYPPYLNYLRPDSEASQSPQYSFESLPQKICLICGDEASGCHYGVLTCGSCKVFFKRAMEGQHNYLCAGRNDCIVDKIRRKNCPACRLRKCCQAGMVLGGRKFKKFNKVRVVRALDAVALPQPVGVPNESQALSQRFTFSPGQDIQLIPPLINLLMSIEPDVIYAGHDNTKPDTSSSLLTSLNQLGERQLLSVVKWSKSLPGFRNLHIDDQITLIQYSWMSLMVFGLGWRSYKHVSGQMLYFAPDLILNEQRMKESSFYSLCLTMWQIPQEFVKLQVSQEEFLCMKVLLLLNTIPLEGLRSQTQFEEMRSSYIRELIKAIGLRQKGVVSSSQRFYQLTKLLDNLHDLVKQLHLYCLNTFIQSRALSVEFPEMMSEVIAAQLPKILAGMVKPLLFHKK

[17] = target: T3, Glucocorticoid receptor; test: Transrepression activity at glucocorticoid receptor alpha in phorbol myristate acetate-stimulated human A549 cells assessed as inhibition of AP1 response element by luciferase reporter gene assay; format: cell-based
[18] = target: T3, Glucocorticoid receptor; test: Transactivation activity at glucocorticoid receptor alpha human 13D3/Huh7 cells assessed as induction of TAT activity after 4 hrs by spectrophotometry; format: cell-based, Huh-7
[19] = target: T3, Glucocorticoid receptor; test: Displacement of GS-red from glucocorticoid receptor by fluorescence polarization assay
[20] = target: T3, Glucocorticoid receptor; test: Transactivation activity at GR-alpha in human NP1 Hela cells assessed as induction of GAL4-DBD after 20 hrs by luciferase reporter gene assay; format: cell-based
[21] = target: T5, Estrogen receptor (Homo sapiens, UniProt P03372); test: Displacement of fluorescently labeled ligand from ERalpha receptor by fluorescence polarization assay; summary of the method: as §2
T5 sequence (P03372 whole entry): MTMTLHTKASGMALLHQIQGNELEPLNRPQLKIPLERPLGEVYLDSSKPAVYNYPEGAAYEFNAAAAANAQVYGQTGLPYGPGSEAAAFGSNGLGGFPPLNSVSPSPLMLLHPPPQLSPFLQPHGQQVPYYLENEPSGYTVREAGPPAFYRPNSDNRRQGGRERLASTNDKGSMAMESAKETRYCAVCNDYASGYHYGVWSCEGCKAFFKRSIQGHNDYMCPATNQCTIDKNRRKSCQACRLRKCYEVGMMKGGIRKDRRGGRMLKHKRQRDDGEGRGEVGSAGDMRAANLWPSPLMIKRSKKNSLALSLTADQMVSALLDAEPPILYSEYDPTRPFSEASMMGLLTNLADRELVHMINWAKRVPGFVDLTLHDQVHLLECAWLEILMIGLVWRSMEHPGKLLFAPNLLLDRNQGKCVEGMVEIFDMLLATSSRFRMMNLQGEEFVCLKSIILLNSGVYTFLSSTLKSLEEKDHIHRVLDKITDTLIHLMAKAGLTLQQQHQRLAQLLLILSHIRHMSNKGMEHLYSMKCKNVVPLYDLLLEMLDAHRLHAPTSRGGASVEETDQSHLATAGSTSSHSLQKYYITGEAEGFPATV

C[C@]12C=CC(=O)C=C1CC[C@@H]1[C@@H]2[C@@H](O)C[C@@]2(C)[C@H]1CC[C@]2(O)C(=O)CO [PREDNISOLONE]
Emax [1]: 68%
EC50 [2]: 89 nM
Imax [3]: 94%
level, % of control at 30 mg/kg [4]: 49%
Imax [5]: 94%
Imax [6]: 94%
EC50 [7]: 124 nM
EC50 [8]: 19 nM
Activity [9]: Active
EC50 [10]: 104 nM
EC50 [11]: 2 nM
Emax [12]: 100%

CCCc1ccc(-c2ccc3c(n2)Oc2ccccc2[C@H]3C(C)(C)C(=O)Nc2nncs2)cc1
Ki [13]: > 5000 nM
EC50 [14]: 29.7 nM
EC50 [15]: 36 nM
Ki [16]: 285 nM
EC50 [17]: 15.1 nM
EC50 [18]: 823 nM
Ki [19]: 2.4 nM
EC50 [20]: 126 nM

CN(C)C(=O)c1ccc(-c2ccc3c(n2)Oc2ccccc2[C@@H]3C(C)(C)C(=O)Nc2nncs2)cc1
Ki [21]: > 75000 nM
EC50 [14]: 4.6 nM
EC50 [15]: 42.7 nM
Ki [16]: 1230 nM
EC50 [17]: 12.2 nM
EC50 [18]: 22.7 nM
EC50 [11]: > 5000 nM
Ki [19]: 1.74 nM
EC50 [20]: 89 nM
